Assay results: the RNAGym collection of RNA variant scans (doi:10.1126/science.aae0568)
Fewer inactive variants are shown than the library holds.

B1: tRNA (parent)
chain: GUUCCGUUGGCGUAAUGGUAACGCGUCUCCCUCCUAAGGAGAAGACUGCGGGUUCGAGUCCCGUACGGAACG

Variants of: B1
Experiment: yeast fitness relative to wild type (ratio to wild type); higher = fitter; tRNA-Arg(CCU), competitive growth, 37 C, YPD
In short: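 Variants of the tRNA-Arg(CCU) gene, chemically synthesised with a 3% per-site mutation rate at 69 sites, were placed at the native genomic locus in Saccharomyces cerevisiae. The pooled strains were competed in YPD at 37°C for 24 hours in six parallel replicates. Gene amplicons from the start population and from each end population were read by 100-nucleotide paired-end sequencing. Darwinian fitness relative to wild type came from changes in genotype frequencies; genotypes needed ≥ 100 starting reads, and estimates < 0.5 were set to 0.5.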

Variant	yeast fitness
A20U G25A C66U	0.761
A20U G25A G63A	0.716
A20U G25C C60G	0.676
A20U G25C U47A C60G	≤ 0.5
A20U G38A	0.69
A20U G38A A70G	0.516
A20U G38A C46A	0.541
A20U G38A C49A C60G	≤ 0.5
A20U G38A C55U A65G	≤ 0.5
A20U G38A G67C	≤ 0.5
A20U G38C	0.775
A20U G38C A65G C66U	≤ 0.5
A20U G38C C61G A69G	≤ 0.5
A20U G39A G51A U54G A65C A70C	0.554
A20U G39A G51C C55G	≤ 0.5
A20U G39C C55G	≤ 0.5
A20U G39C G48C G52C U53A	≤ 0.5
A20U G41A	0.867
A20U G41C G56C G68C	≤ 0.5
A20U G44A	0.662
A20U G44C C55A	≤ 0.5
A20U G48A C61A A65C	≤ 0.5
A20U G48A C62G	0.602
A20U G48A U64C	0.589

Variant	yeast fitness
A20U G48C	0.84
A20U G48C C61G C66U	0.505
A20U G50A	0.88
A20U G50A A57U	0.529
A20U G50A A65U	≤ 0.5
A20U G50A U59C G67C	≤ 0.5
A20U G51A	0.811
A20U G51A U53G C60G	≤ 0.5
A20U G56A	0.922
A20U G58A	0.907
A20U G67U	0.681
A20U U26A A43G	≤ 0.5
A20U U26A A65C G67C	0.563
A20U U26A C61A A69C	≤ 0.5
A20U U26C C30A	≤ 0.5
A20U U26C C46U G51A	≤ 0.5
A20U U26C U47C A70G	0.603
A20U U28A A40U C62A	≤ 0.5
A20U U28A A69U	0.585
A20U U28A G38C A40G U59C	0.637
A20U U28C A40U A70U	≤ 0.5
A20U U28C C49U	0.61
A20U U28C G44A C46U G48A C60G C62A C66G	0.578
A20U U28G C33U U35G C60A	≤ 0.5

Variant	yeast fitness
A20U U32A	0.78
A20U U32A C46G	0.586
A20U U32C	0.882
A20U U32C G38C A65G	≤ 0.5
A20U U35A G38A	0.613
A20U U35A G44C	≤ 0.5
A20U U35C A36G	0.592
A20U U35C A57G	0.546
A20U U35C C49U C55U U64C	0.588
A20U U35C U59A	≤ 0.5
A20U U47A	0.673
A20U U47A A69U	0.619
A20U U47A A70G	0.62
A20U U47C C60G A65U A70G	0.573
A20U U47G C62G G68A	≤ 0.5
A20U U59C	0.917
A20U U64A	0.821
A20U U64C	0.902
A20U U64C A69C	0.657
A21C	0.973
A21C A36C	0.697
A21C A36U C46G C62A A69C	≤ 0.5
A21C A36U C46U	≤ 0.5
A21C A36U C55U	0.626

Variant	yeast fitness
A21C A37C C55G G58A	≤ 0.5
A21C A37G	0.638
A21C A37G C49A	≤ 0.5
A21C A37G U59G	≤ 0.5
A21C A37U	0.646
A21C A37U G51A	≤ 0.5
A21C A37U G58A	≤ 0.5
A21C A42G U54G	0.555
A21C A42U	0.639
A21C A42U G58A	0.549
A21C A42U U54A	≤ 0.5
A21C A43C A57C	≤ 0.5
A21C A43U	0.902
A21C A43U C49U G68A	≤ 0.5
A21C A45C C49U G67A	≤ 0.5
A21C A45C C49U U54C	≤ 0.5
A21C A45C C49U U64C	≤ 0.5
A21C A45C U47G C49U	≤ 0.5
A21C A45U	0.631
A21C A45U G52A	0.503
A21C A45U G52A C62A	≤ 0.5
A21C A45U U47A U53A	≤ 0.5
A21C A57C C62A	≤ 0.5
A21C A57G A69G	≤ 0.5

Variant	yeast fitness
A21C A57G G67A	≤ 0.5
A21C A57U	0.752
A21C A57U C60U C62U C66U	0.612
A21C A65C	0.677
A21C A65G	0.863
A21C A65U	0.697
A21C A65U G67A	0.543
A21C A65U G68C	≤ 0.5
A21C A69C A70U	0.686
A21C A69U	0.827
A21C A70G	0.861
A21C A70U	0.894
A21C C22A A45U G67A	≤ 0.5
A21C C22A C24U A36C	≤ 0.5
A21C C22A C24U U32A C62G	≤ 0.5
A21C C22A C30U G48C	≤ 0.5
A21C C22A C34G G44C C62A	0.606
A21C C22A U26C	≤ 0.5
A21C C22G A42C U47A	≤ 0.5
A21C C22G A42C U47A U64C	≤ 0.5
A21C C22G A57G	≤ 0.5
A21C C22G G38C A57C A65U	≤ 0.5
A21C C22U A43U	0.538
A21C C22U C31U C33U G67A	≤ 0.5

Variant	yeast fitness
A21C C22U C46U G48A G56A C60A C62A	≤ 0.5
A21C C24A C31A U47A	≤ 0.5
A21C C24A G39A G56C A69U	≤ 0.5
A21C C24A U54A A70C	≤ 0.5
A21C C24G A65C G67C	0.718
A21C C24G C33A A37G A69C	0.645
A21C C24G G25C G44A C55G G56A	≤ 0.5
A21C C24U A36C	0.592
A21C C24U A36C A57U	≤ 0.5
A21C C24U A37C G39A C49G	≤ 0.5
A21C C24U C29U A36C	≤ 0.5
A21C C24U G25C U26G U59A A70C	≤ 0.5
A21C C24U U32A A65C	≤ 0.5
A21C C24U U32A C61U	≤ 0.5
A21C C27A A37G A45C	0.529
A21C C27A A45U U47G	≤ 0.5
A21C C27A C33U A69C	0.625
A21C C27A C49G A69C	≤ 0.5
A21C C27A G50C	≤ 0.5
A21C C27G C46A C55G	≤ 0.5
A21C C27G U28A C29U C34U A57G G58C	≤ 0.5
A21C C27U A45G	0.584
A21C C27U A57U C62G C66U	≤ 0.5
A21C C27U C34U G50C G52C C61U	≤ 0.5

Variant	yeast fitness
A21C C27U C49U	0.679
A21C C27U C55G	0.617
A21C C27U C61U G68A	≤ 0.5
A21C C27U G41A	0.966
A21C C27U G48C	0.547
A21C C27U G50A	0.571
A21C C27U G63A A65G	0.505
A21C C27U G68U	0.633
A21C C29A G52A C61U	≤ 0.5
A21C C29A G52C	0.566
A21C C29G A36G C46U G58A	0.535
A21C C29G U59C	≤ 0.5
A21C C29U	0.824
A21C C29U A57C A69U	≤ 0.5
A21C C29U C31G	≤ 0.5
A21C C29U C31G A43U A65C	≤ 0.5
A21C C29U U35A C61G	0.707
A21C C30A	0.802
A21C C30A A43G C61U	≤ 0.5
A21C C30G A45G C66A	≤ 0.5
A21C C30G C34G	0.627
A21C C30G C55G	≤ 0.5
A21C C30G C55G A70G	0.532
